Results reported in ChEMBL document CHEMBL1132962, “1,2-Dibenzamidobenzene inhibitors of human factor Xa” (J Med Chem, 2000).

Experiments:
[1] = target: Coagulation factor X (Homo sapiens) (UniProt P00742); test: Apparent association constant against coagulation factor X
Summary of the method: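 Purchased human fXa, 3.2 nM final, in buffer of 0.06 M tris, 0.3 M NaCl, pH 7.4, with 1 mg/mL HSA in the enzyme diluent. Inhibitor is added in MeOH at 4–8 concentrations in triplicate, then Bz-Ile-Glu-Gly-Arg-pNA (0.3 mM stock in water) starts the reaction. Hydrolysis is read at 405 nm. Free and bound enzyme come from standard curves. Apparent Kass = [Eb]/[Ef][Io−Ib] at 20–80% inhibition.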

[2] = target: Prothrombin (Homo sapiens) (UniProt P00734); test: Apparent association constant against Coagulation factor II
Summary of the method: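 Human α-thrombin, 5.9 nM, with chromogenic substrate Bz-Phe-Val-Arg-pNA at 0.2 mM. Uses the same general protocol as the fXa assay: pNA release read at 405 nm, with inhibitors auto-diluted in triplicate. Apparent Kass = [Eb]/[Ef][Io−Ib] at concentrations giving 20–80% inhibition. Values are mean ± SD when n≥3 and the average when n=2.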

Coagulation factor X (Homo sapiens), sequence (P00742 41-179 limits assumed): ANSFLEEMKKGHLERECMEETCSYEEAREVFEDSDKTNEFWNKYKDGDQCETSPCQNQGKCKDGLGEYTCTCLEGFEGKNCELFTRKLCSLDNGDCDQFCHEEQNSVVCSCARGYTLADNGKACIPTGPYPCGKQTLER
Coagulation factor X (Homo sapiens), sequence (P00742 235-488 limits assumed): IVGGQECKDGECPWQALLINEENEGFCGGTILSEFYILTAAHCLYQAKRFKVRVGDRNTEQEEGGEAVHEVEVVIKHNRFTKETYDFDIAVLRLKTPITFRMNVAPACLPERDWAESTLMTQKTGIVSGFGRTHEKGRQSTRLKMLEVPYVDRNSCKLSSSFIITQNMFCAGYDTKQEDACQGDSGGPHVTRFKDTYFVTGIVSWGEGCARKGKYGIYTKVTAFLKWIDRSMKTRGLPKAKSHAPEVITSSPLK

SMILES	K ass [1]	K ass [2]
CC(C)(C)c1ccc(C(=O)Nc2ccccc2NC(=O)c2cccc(F)c2)cc1	400000 l M-1	0 l M-1
COc1ccc(C(=O)N(C)c2ccccc2N(C)C(=O)c2ccc(OC)cc2)cc1	0 l M-1	0 l M-1
CCc1ccc(C(=O)Nc2ccccc2NC(=O)c2ccc(C(C)(C)C)cc2)cc1	10000 l M-1	0 l M-1
COc1ccc(C(=O)Nc2ccc(O)cc2NC(=O)c2ccc(N(C)C)cc2)cc1	2.55e+07 l M-1	50000 l M-1
COc1ccc(C(=O)Nc2ccc(NS(C)(=O)=O)cc2NC(=O)c2ccc(C(C)(C)C)cc2)cc1	7.65e+06 l M-1	110000 l M-1
COc1ccc(C(=O)Nc2ccccc2NC(=O)c2ccc(SC)cc2)cc1	1.63e+06 l M-1	20000 l M-1
Cc1ccc(C(=O)Nc2ccccc2NC(=O)c2ccc(C(C)(C)C)cc2)cc1	280000 l M-1	0 l M-1
COc1ccc(C(=O)Nc2ccccc2NC(=O)c2ccc(C(C)(C)OC)cc2)cc1	2.35e+06 l M-1	20000 l M-1
COc1ccc(C(=O)Nc2cccc(O)c2NC(=O)c2ccc(OC)cc2)cc1	450000 l M-1	10000 l M-1
C=Cc1cccc(C(=O)Nc2ccccc2NC(=O)c2ccc(C(C)(C)C)cc2)c1	560000 l M-1	0 l M-1
COc1ccc(C(=O)Nc2cc(C(=O)O)ccc2NC(=O)c2ccc(C(C)(C)C)cc2)cc1	3.99e+06 l M-1	80000 l M-1
COc1ccc(C(=O)Nc2ccc(C)cc2NC(=O)c2ccc(OC)cc2)cc1	450000 l M-1	20000 l M-1
COc1ccc(C(=O)Nc2ccccc2NC(=O)c2ccc(OC)cc2Cl)cc1	710000 l M-1	30000 l M-1
COc1ccc(C(=O)Nc2ccccc2NC(=O)c2ccc(S(C)(=O)=O)cc2)cc1	530000 l M-1	0 l M-1
CCCCCCOc1ccc(C(=O)Nc2ccccc2NC(=O)c2ccc(OC)cc2)cc1	0 l M-1	0 l M-1
COc1ccc(C(=O)Nc2ccc(C(=O)O)cc2NC(=O)c2ccc(C(C)(C)C)cc2)cc1	1.28e+07 l M-1	70000 l M-1
COc1ccc(C(=O)Nc2ccccc2NC(=O)c2ccc(OC)cc2)cc1	840000 l M-1	20000 l M-1
COc1ccc(C(=O)Nc2ccccc2NC(=O)c2ccc(C(=O)C(F)(F)F)cc2)cc1	10000 l M-1	0 l M-1
COc1ccc(C(=O)Nc2c(OC)ccc(OC)c2NC(=O)c2ccc(OC)cc2)cc1	770000 l M-1	10000 l M-1
COc1ccc(C(=O)Nc2ccccc2NC(=O)c2ccc(N(C)C)cc2)cc1	1.69e+07 l M-1	50000 l M-1
CCCCOc1ccc(C(=O)Nc2ccccc2NC(=O)c2ccc(OC)cc2)cc1	80000 l M-1	0 l M-1
CCc1ccc(C(=O)Nc2cc(O)ccc2NC(=O)c2ccc(OC)cc2)cc1	2.68e+06 l M-1	40000 l M-1
CCCOc1ccc(C(=O)Nc2ccccc2NC(=O)c2ccc(OC)cc2)cc1	440000 l M-1	0 l M-1
COc1ccc(C(=O)Nc2ccccc2N(C)C(=O)c2ccc(OC)cc2)cc1	20000 l M-1	0 l M-1

SMILES	K ass [1]	K ass [2]
COc1ccc(C(=O)Nc2ccccc2NC(=O)c2ccc(Oc3ccccc3)cc2)cc1	290000 l M-1	0 l M-1
COc1ccc(C(=O)Nc2ccc(C(=O)O)cc2NC(=O)c2ccc(OC)cc2)cc1	320000 l M-1	20000 l M-1
CC(C)(C)c1ccc(C(=O)Nc2ccccc2NC(=O)c2ccc(Cl)cc2)cc1	2.92e+06 l M-1	50000 l M-1
CC(C)(C)c1ccc(C(=O)Nc2ccccc2NC(=O)c2ccc(OC(F)(F)F)cc2)cc1	0 l M-1	0 l M-1
CC(C)(C)c1ccc(C(=O)Nc2ccccc2NC(=O)c2ccccc2)cc1	380000 l M-1	70000 l M-1
C=Cc1ccc(C(=O)Nc2ccccc2NC(=O)c2ccc(C(C)(C)C)cc2)cc1	3.05e+06 l M-1	10000 l M-1
COc1ccc(C(=O)Nc2ccccc2NC(=O)c2ccc(C(C)C)cc2)cc1	4.91e+06 l M-1	80000 l M-1
COc1ccc(C(=O)Nc2ccccc2NC(=O)c2ccc(OC(C)C)cc2)cc1	1.19e+06 l M-1	40000 l M-1
COc1ccc(C(=O)Nc2ccccc2NC(=O)c2ccc([S+](C)[O-])cc2)cc1 (stereo not drawn)	430000 l M-1	0 l M-1
CC(C)(C)c1ccc(C(=O)Nc2ccccc2NC(=O)c2ccc(F)cc2)cc1	510000 l M-1	0 l M-1
COc1ccc(C(=O)Nc2cc(O)ccc2NC(=O)c2ccc(C(C)(C)C)cc2)cc1	3.56e+06 l M-1	50000 l M-1
COc1ccc(C(=O)Nc2ccccc2NC(=O)c2ccc(-c3ccccc3)cc2)cc1	1.1e+06 l M-1	0 l M-1
COc1ccc(C(=O)Nc2ccc(O)cc2NC(=O)c2ccc(C(C)(C)C)cc2)cc1	–	40000 l M-1
CCOc1ccc(C(=O)Nc2ccccc2NC(=O)c2ccc(OC)cc2)cc1	640000 l M-1	0 l M-1
COc1ccc(C(=O)Nc2ccccc2NC(=O)c2ccc(OC)cc2OC)cc1	520000 l M-1	20000 l M-1
COc1ccc(C(=O)Nc2cccc(NC(=O)c3ccc(OC)cc3)c2)cc1	0 l M-1	0 l M-1
COc1ccc(C(=O)Nc2cc(NS(C)(=O)=O)ccc2NC(=O)c2ccc(C(C)(C)C)cc2)cc1	1.3e+07 l M-1	130000 l M-1
COc1ccc(C(=O)Nc2ccccc2NC(=O)c2ccc(OC(C)(C)C)cc2)cc1	820000 l M-1	10000 l M-1
COc1ccc(C(=O)Nc2ccc(OC)cc2NC(=O)c2ccc(OC)cc2)cc1	1.25e+06 l M-1	–
COc1ccc(C(=O)Nc2ccc(Cl)cc2NC(=O)c2ccc(OC)cc2)cc1	420000 l M-1	–
COc1ccc(C(=O)Nc2ccc(O)cc2NC(=O)c2ccc(OC)cc2)cc1	640000 l M-1	20000 l M-1
COc1ccc(C(=O)Nc2ccccc2NC(=O)c2ccc(C(C)(C)C)cc2)cc1	7.31e+06 l M-1	50000 l M-1
COc1cccc(C(=O)Nc2ccccc2NC(=O)c2ccc(C(C)(C)C)cc2)c1	20000 l M-1	0 l M-1
COc1ccc(C(=O)Nc2ccccc2NC(=O)c2ccc(S(=O)(=O)N(C)C)cc2)cc1	660000 l M-1	0 l M-1
